This note sets out measurements from ChEMBL document CHEMBL4422612, “Small Molecule Inhibitor that Stabilizes the Autoinhibited Conformation of the Oncogenic Tyrosine Phosphatase SHP2” (J Med Chem, 2019).

Positions count from the first letter of the chain named. Activity calls are given as the source filed them. The rule behind the calls is not given here.

The target of assay [1] is T1, Tyrosine-protein phosphatase non-receptor type 11 (Homo sapiens) (UniProt Q06124).
T1 sequence (whole entry): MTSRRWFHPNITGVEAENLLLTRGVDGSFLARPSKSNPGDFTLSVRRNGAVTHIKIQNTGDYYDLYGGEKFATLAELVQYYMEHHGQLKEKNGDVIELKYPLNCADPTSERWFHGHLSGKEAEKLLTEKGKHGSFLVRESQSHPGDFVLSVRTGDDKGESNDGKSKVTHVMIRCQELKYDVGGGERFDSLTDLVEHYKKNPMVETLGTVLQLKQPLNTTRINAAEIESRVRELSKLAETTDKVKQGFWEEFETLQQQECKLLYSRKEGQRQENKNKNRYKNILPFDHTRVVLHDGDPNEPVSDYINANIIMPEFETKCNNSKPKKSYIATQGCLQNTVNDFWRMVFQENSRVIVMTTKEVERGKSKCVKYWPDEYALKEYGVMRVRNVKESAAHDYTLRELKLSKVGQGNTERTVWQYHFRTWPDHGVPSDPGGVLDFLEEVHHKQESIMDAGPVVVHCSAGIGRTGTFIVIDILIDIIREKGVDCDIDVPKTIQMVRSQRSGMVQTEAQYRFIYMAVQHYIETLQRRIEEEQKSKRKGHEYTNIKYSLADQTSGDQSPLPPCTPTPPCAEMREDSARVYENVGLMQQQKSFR
Put plainly: Mixed type inhibition of human wild-type full length SHP2 assessed as substrate [Et] at 20 uM using H-Glu-Phe-pTyr-Ala-Glu-Val-Gly-Arg-Ser-Pro-Pro-Asp-Pro-Ala-Lys as substrate by Lineweaver-Burk plot analysis (reference value: 0.029 uM).

In assay [2] the target is T2, Tyrosine-protein phosphatase non-receptor type 11 (Mus musculus) (UniProt P35235).
T2 sequence (whole entry): T1 sequence (whole entry) with M450V, A550V, K590R
Put plainly: Inhibition of SHP2 in mouse Ba/F3 cells assessed as reduction in IL3-stimulated JAK2 phosphorylation pretreated for 4 hrs followed by IL3 stimulation and measured after 5 to 60 mins by Western blot analysis. It counts as cell-based. The method in brief: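 Ba/F3 cells starved overnight in serum- and cytokine-free RPMI1640. Treated with 20 µM compound for 4 h, then IL-3 (2 ng/mL) for the indicated times. RIPA lysates (50 µg) immunoblotted for p-Erk, p-Akt, p-Jak2 and p-Stat5, then reprobed for total proteins. Representative of three experiments.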

In assay [3] the test system is NCI-H661. Put plainly: Growth inhibition of PTPN11 N58S mutant harboring human NCI-H661 cells after 48 hrs by cell proliferation-based assay. The format is functional. The method in brief: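 H661 (PTPN11 N58S/+) and H596 (WT PTPN11) lung cancer cells exposed to a concentration series for 48 h, DMSO as control. Cell number measured by One Solution proliferation assay. Triplicates from one of three repeated experiments.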

The target of assay [4] is T1, Tyrosine-protein phosphatase non-receptor type 11 (Homo sapiens). The assay is described as follows: Ratio of IC50 for inhibition of recombinant full length human GST-tagged SHP2 PTP domain using pNPP as substrate pre-incubated for 15 mins before pNPP substrate addition and measured after 15 mins to IC50 for inhibition of wild type recombinant human SHP2 using H-Glu-Phe-pTyr-Ala-Glu-Val-Gly-Arg-Ser-Pro-Pro-Asp-Pro-Ala-Lys as substrate preincubated for 30 mins followed by substrate addition and measured after 30 mins by Malachite Green-reagent based assay.

The target in assay [5] is T2, Tyrosine-protein phosphatase non-receptor type 11 (Mus musculus). Put plainly: Inhibition of PTPN11 in PTPN11-expressing mouse embryonic fibroblasts assessed as inhibition of cell growth at 6 uM after 24 to 72 hrs by cell proliferation-based assay. The method in brief: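 Ptpn11 fl/fl and Ptpn11 +/+ MEFs, both Ade-Cre+, infected with adeno-Cre, then given 6 µM compound or DMSO. Growth measured at 24, 48 and 72 h by One Solution proliferation assay. SHP2 loss confirmed by immunoblot. Triplicates from one of three experiments.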

Assay [6] addresses T1, Tyrosine-protein phosphatase non-receptor type 11 (Homo sapiens). Put plainly: Inhibition of human wild-type full length SHP2 at 20 uM using H-Glu-Phe-pTyr-Ala-Glu-Val-Gly-Arg-Ser-ProPro-Asp-Pro-Ala-Lys as substrate in presence of 0.001% Triton X.

For `CCOc1cc(O)c(C(=O)/C=C/c2ccc(Cl)cc2Cl)cc1CN1CCC=C(n2c(=O)[nH]c3ccccc32)C1`, in assay [1], the Activity is 0.029 µM. In assay [2], the inhibition result is “Dose-dependent effect”. Further, the “growth inhibition (GI)” value in assay [3] and in assay [5] was “Active” throughout. In addition, the Ratio IC50 in assay [4] is greater than 2. Further, in assay [6], the inhibition result was “Active”.
